{
  "source": "paper PMC8159897",
  "about": "(Angewandte Chemie (International ed. in English), 2021)",
  "key": {"[1]": {"test": "Critical micelle concentration", "assay_type": "physicochemical", "details": "self-assembly / aggregation (Figures S2, S16)"}, "Golgi of HeLa cells": {"system": "Golgi of HeLa cells", "test": "Golgi accumulation", "assay_type": "cell-based", "details": "pS1 10 μM, from 1 minute to 8 minutes of incubation", "how_it_was_run": "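HeLa cells first transfected 24 h with CellLight Golgi-RFP to mark the Golgi. They were then given the NBD-labelled thiophosphopeptide test compound at 10 μM and imaged live by confocal microscopy 1, 4 and 8 min after addition. Golgi-localised green (NBD) fluorescence was compared with the red Golgi-RFP signal, and the RFP stain was checked for bleed-through into the green channel.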"}, "[2]": {"system": "alkaline phosphatase (ALP)", "details": "incubated with ALP (0.1 U/mL) for about 16 minutes (Figure S15)"}},
  "data": [
    {"smiles": "O=C(CCNc1ccc([N+](=O)[O-])c2nonc12)N[C@H](Cc1ccccc1)C(=O)N[C@H](Cc1ccccc1)C(=O)NCCSP(=O)(O)O", "note": "[pS1]", "values": [
      {"measurement": "critical micelle concentration (CMC)", "setting": "[1]", "result": 6.0, "unit": "µM"},
      {"measurement": "enhancement of fluorescence intensity at the Golgi", "setting": "Golgi of HeLa cells", "result": "about 7 times"}
    ]},
    {"smiles": "O=C(Cc1ccc2ccccc2c1)N[C@H](Cc1ccccc1)C(=O)N[C@H](Cc1ccccc1)C(=O)NCCSP(=O)(O)O", "note": "[pS2]", "values": [
      {"measurement": "conversion ratio to dephosphorylated product", "setting": "[2]", "result": "nearly fully converted"},
      {"measurement": "critical micelle concentration (CMC)", "setting": "[1]", "result": 9.5, "unit": "µM"}
    ]}
  ]
}
